Experimental data as given in ChEMBL document CHEMBL3856275, “Discovery of Second Generation Reversible Covalent DPP1 Inhibitors Leading to an Oxazepane Amidoacetonitrile Based Clinical Candidate (AZD7986)” (J Med Chem, 2016).
Converted amounts (≈) assume the structure as drawn. Blank lines part the entries; values can stand above or below the compound they belong to.

Key:
[1] = Propionaldehyde reactivity assessed as half life of the compound at pH 7.4 by LC-UV method; type: physicochemical
Dipeptidyl peptidase 1 [2] = biological target: T1, Dipeptidyl peptidase 1 (Homo sapiens, UniProt P53634); test: Inhibition of DPP1 in human U937 cells using Gly-Phe-AFC as substrate preincubated for 60 mins followed by substrate addition by fluorescence assay; type: cell-based, U-937
T1 sequence (P53634 25-134 limits assumed): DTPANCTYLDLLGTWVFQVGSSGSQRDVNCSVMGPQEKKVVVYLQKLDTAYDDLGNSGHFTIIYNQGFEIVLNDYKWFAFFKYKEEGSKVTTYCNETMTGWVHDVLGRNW
T1 sequence (P53634 231-394 limits assumed): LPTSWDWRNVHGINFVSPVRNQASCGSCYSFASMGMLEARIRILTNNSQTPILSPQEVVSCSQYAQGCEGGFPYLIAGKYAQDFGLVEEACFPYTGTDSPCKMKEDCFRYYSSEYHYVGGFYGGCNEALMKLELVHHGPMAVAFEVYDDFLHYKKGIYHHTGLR
T1 sequence (P53634 395-463 limits assumed): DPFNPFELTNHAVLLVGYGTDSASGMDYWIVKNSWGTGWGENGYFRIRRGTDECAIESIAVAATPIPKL

Dipeptidyl peptidase 1 [3] = biological target: T1, Dipeptidyl peptidase 1; test: Inhibition of human recombinant DPP1 using Gly-Arg-AMC as substrate preincubated for 30 mins followed by substrate addition by fluorometric assay
In short: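 Isolated human recombinant DPP1 was run in a fluorometric assay in piperazine-based buffer. Compound was pre-incubated with enzyme for 30 min at rt, then Gly-Arg-AMC dipeptide substrate was added. Data were curve-fitted to give pIC50, as the mean of at least two experiments.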

physchem [4] = settings: octanol/water, pH 7.4
[5] = biological target: Voltage-gated inwardly rectifying potassium channel KCNH2 (Homo sapiens, UniProt Q12809)
Voltage-gated inwardly rectifying potassium channel KCNH2, sequence (Q12809 whole entry): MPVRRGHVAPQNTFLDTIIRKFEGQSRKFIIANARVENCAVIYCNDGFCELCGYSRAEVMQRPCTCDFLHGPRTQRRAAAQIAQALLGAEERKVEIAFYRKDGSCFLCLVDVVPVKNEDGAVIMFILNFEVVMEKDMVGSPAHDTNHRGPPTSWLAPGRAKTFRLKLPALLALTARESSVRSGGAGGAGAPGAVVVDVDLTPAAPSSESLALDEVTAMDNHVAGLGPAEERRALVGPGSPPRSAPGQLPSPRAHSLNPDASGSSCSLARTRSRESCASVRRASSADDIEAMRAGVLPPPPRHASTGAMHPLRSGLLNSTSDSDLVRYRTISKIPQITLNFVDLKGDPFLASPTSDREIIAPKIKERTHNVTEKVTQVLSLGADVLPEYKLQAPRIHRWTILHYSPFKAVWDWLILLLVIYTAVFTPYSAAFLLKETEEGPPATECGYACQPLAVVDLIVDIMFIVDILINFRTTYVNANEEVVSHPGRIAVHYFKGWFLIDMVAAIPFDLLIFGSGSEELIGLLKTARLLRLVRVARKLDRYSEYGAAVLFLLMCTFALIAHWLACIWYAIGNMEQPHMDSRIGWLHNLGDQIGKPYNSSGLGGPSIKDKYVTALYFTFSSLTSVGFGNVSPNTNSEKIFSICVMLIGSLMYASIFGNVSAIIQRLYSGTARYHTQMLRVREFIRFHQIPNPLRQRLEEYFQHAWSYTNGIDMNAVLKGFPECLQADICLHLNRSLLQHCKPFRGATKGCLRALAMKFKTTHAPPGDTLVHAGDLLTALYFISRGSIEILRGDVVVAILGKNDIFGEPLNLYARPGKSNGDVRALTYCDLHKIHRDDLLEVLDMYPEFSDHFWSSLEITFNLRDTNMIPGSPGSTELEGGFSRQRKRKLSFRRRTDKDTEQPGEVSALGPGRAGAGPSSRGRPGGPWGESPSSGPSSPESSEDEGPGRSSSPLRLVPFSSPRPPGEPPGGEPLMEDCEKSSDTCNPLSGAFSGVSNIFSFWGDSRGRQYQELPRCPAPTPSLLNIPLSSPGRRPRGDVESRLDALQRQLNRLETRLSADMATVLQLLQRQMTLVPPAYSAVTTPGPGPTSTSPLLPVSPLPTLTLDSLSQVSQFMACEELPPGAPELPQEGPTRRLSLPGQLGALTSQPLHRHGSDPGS

[6] = Apparent permeability across basolateral to apical side in human Caco2 cells at 10 uM after 1 hr by LC-MS method; settings: Caco-2
[7] = Protein binding in human plasma at 10 uM after 6 hrs by LC-MS/MS method; type: ADME, cell-free; settings: read-out: PPB (converted)
[8] = Efflux ratio of apparent permeability across basolateral to apical over apical to basolateral side in human Caco2 cells at 10 uM after 1 hr by LC-MS method; settings: Caco-2
[9] = Intrinsic clearance in rat hepatocytes assessed per 10^6 cells at 1 uM after 10 to 90 mins by LC-MS/MS method; type: ADME, cell-based, Hepatocyte
[10] = Apparent permeability across apical to basolateral side in human Caco2 cells at 10 uM after 1 hr by LC-MS method; settings: Caco-2
[11] = Intrinsic clearance in human liver microsomes at 1 uM after 5 to 40 mins by LC-MS/MS method; type: ADME; settings: read-out: CLH
[12] = Protein binding in rat plasma at 10 uM after 6 hrs by LC-MS/MS method; type: ADME, cell-free; settings: read-out: PPB (converted)
physchem [13] = settings: pH 7.4
[14] = Oral bioavailability in Beagle dog at 2 mg/kg; type: ADME, organism-based, Canis lupus familiaris; settings: in vivo
[15] = Half life in Sprague-Dawley rat at 1 mg/kg, iv or 3 mg/kg, po; type: ADME, organism-based; settings: in vivo
[16] = Clearance in Sprague-Dawley rat at 1 mg/kg, iv or 3 mg/kg, po; type: ADME, organism-based; settings: in vivo
[17] = Protein binding in dog plasma at 10 uM after 6 hrs by LC-MS/MS method; type: ADME, cell-free, Canis lupus familiaris; settings: read-out: PPB (converted)
[18] = Volume of distribution at steady state in Sprague-Dawley rat at 1 mg/kg, iv or 3 mg/kg, po; type: ADME, organism-based; settings: in vivo, read-out: Vdss
[19] = Oral bioavailability in Sprague-Dawley rat at 3 mg/kg; type: ADME, organism-based; settings: in vivo
[20] = Intrinsic clearance in human hepatocytes assessed per 10^6 cells at 1 uM after 10 to 90 mins by LC-MS/MS method; type: ADME, cell-based, Hepatocyte
[21] = Clearance in Beagle dog at 1 mg/kg, iv and 2 mg/kg, po; type: ADME, organism-based, Canis lupus familiaris; settings: in vivo
[22] = Intrinsic clearance in dog hepatocytes assessed per 10^6 cells at 1 uM after 10 to 90 mins by LC-MS/MS method; type: ADME, cell-based, Canis lupus familiaris, Hepatocyte
[23] = Half life in Beagle dog at 1 mg/kg, iv and 2 mg/kg, po; type: ADME, organism-based, Canis lupus familiaris; settings: in vivo
[24] = Volume of distribution at steady state in Beagle dog at 1 mg/kg, iv and 2 mg/kg, po; type: ADME, organism-based, Canis lupus familiaris; settings: in vivo, read-out: Vdss
[25] = Half life in Han Wistar rat at 1 mg/kg, iv and 3 mg/kg, po; type: ADME, organism-based; settings: in vivo
In short: (§1)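 Han Wistar rat PK with 1 mg/kg iv and 3 mg/kg po doses, both in pH3 buffer. Clearance is given in ml/min/kg, Vss in L/kg and t1/2 in h.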

[26] = Volume of distribution at steady state in Han Wistar rat at 1 mg/kg, iv and 3 mg/kg, po; type: ADME, organism-based; settings: in vivo, read-out: Vdss; in short: as §1
[27] = Clearance in Han Wistar rat at 1 mg/kg, iv and 3 mg/kg, po; type: ADME, organism-based; settings: in vivo; in short: as §1
[28] = Oral bioavailability in Han Wistar rat at 3 mg/kg; type: ADME, organism-based; settings: in vivo; in short: as §1

Structure (SMILES): N#Cc1ccc(-c2ccc(C[C@@H](C#N)NC(=O)[C@@H]3CCCC[C@H]3N)cc2)cc1
half-life [1]: > 50 h
IC50 (Dipeptidyl peptidase 1 [2]): 158 nM
IC50 (Dipeptidyl peptidase 1 [3]): 316 nM

Structure (SMILES): N#Cc1ccc(-c2ccc(C[C@@H](C#N)NC(=O)[C@H]3CNCCCO3)cc2)cc1
half-life [1]: > 50 h
logD at 10 µM (physchem [4]): 1.2
IC50 (Dipeptidyl peptidase 1 [3]): 6310 nM

Structure (SMILES): N#Cc1ccc(-c2ccc(C[C@@H](C#N)NC(=O)[C@H]3CNCCO3)cc2)cc1
half-life [1]: > 50 h
logD at 10 µM (physchem [4]): 1.6
IC50 (Dipeptidyl peptidase 1 [3]): > 10000 nM

Structure (SMILES): CCn1c(=O)oc2ccc(-c3ccc(C[C@@H](C#N)NC(=O)[C@@H]4CNCCCO4)cc3)cc21
bioavailability [14]: 85%
half-life [15]: 8 h
half-life [1]: > 50 h
clearance [16]: 4 mL/min/kg
fraction unbound at 6 h, 10 µM [17]: 0.14
Vd [18]: 2 L/kg
bioavailability [19]: 36%
intrinsic clearance (CLint) [20]: < 3.5 µL/min/10^6 cells
clearance [21]: 6 mL/min/kg
CLH [22]: < 3.5 µL/min/10^6 cells
fraction unbound at 6 h, 10 µM [7]: 0.06
CLH [9]: < 3.5 µL/min/10^6 cells
half-life [23]: 16 h
microsomal CLint at 1 µM [11]: < 14 µL/min/mg
Vd [24]: 9 L/kg
fraction unbound at 6 h, 10 µM [12]: 0.08

Structure (SMILES): CN1C(=O)Cc2ccc(-c3ccc(C[C@@H](C#N)NC(=O)C4(N)CCOCC4)cc3)cc21
IC50 (Dipeptidyl peptidase 1 [2]): 1.58 nM

Structure (SMILES): N#Cc1ccc(-c2ccc(C[C@@H](C#N)NC(=O)[C@H]3CCCNC3)cc2)cc1
logD at 10 µM (physchem [4]): 0.2
IC50 (Dipeptidyl peptidase 1 [3]): > 10000 nM

Structure (SMILES): N#Cc1ccc(-c2ccc(C[C@@H](C#N)NC(=O)C3(N)CCOCC3)cc2)cc1
half-life [1]: < 1 h

Structure (SMILES): CN1C(=O)COc2ccc(-c3ccc(C[C@@H](C#N)NC(=O)[C@@H]4CNCCCO4)cc3)cc21
logD at 10 µM (physchem [4]): 1.1
IC50 (Dipeptidyl peptidase 1 [2]): 12.6 nM

Structure (SMILES): N#Cc1ccc(-c2ccc(C[C@@H](C#N)NC(=O)[C@@H]3CNCCO3)cc2)cc1
half-life [1]: > 50 h
logD at 10 µM (physchem [4]): 1.4
IC50 (Dipeptidyl peptidase 1 [2]): 501 nM
IC50 (Dipeptidyl peptidase 1 [3]): 398 nM

Structure (SMILES): N#C[C@H](Cc1ccc(-c2ccc3scnc3c2)cc1)NC(=O)[C@@H]1CNCCCO1
logD at 10 µM (physchem [4]): 1.5
IC50 (Dipeptidyl peptidase 1 [3]): 63.1 nM

Second part, led by results:

logD at 10 µM (physchem [4]): 0.6
IC50 (Dipeptidyl peptidase 1 [3]): 25.1 nM
Structure (SMILES): Cn1c(=O)cnc2ccc(-c3ccc(C[C@@H](C#N)NC(=O)[C@@H]4CNCCCO4)cc3)cc21

half-life [1]: > 50 h
logD at 10 µM (physchem [4]): 2
Papp B→A at 1 h, 10 µM [6]: 23 ×10⁻⁶ cm/s
IC50 (Dipeptidyl peptidase 1 [2]): 31.6 nM
fraction unbound at 6 h, 10 µM [7]: 0.03
efflux ratio at 1 h, 10 µM [8]: 2
CLH [9]: < 3.5 µL/min/10^6 cells
Papp A→B at 1 h, 10 µM [10]: 11 ×10⁻⁶ cm/s
IC50 (Dipeptidyl peptidase 1 [3]): 39.8 nM
microsomal CLint at 1 µM [11]: 13 µL/min/mg
fraction unbound at 6 h, 10 µM [12]: 0.08
solubility kinetic at 2 h (physchem [13]; buffer): 175 µM (≈ 67.6 µg/mL)
Structure (SMILES): N#Cc1ccc(-c2ccc(C[C@@H](C#N)NC(=O)[C@@H]3CCCCC[C@@H]3N)cc2)cc1
IC50 [5]: 3600 nM

logD at 10 µM (physchem [4]): 2.8
IC50 (Dipeptidyl peptidase 1 [3]): 39.8 nM
Structure (SMILES): N#C[C@H](Cc1ccc(-c2ccc(C(F)(F)F)cc2)cc1)NC(=O)[C@@H]1CNCCCO1

logD at 10 µM (physchem [4]): 1.5
IC50 (Dipeptidyl peptidase 1 [2]): 15.8 nM
IC50 (Dipeptidyl peptidase 1 [3]): 15.8 nM
Structure (SMILES): Cc1noc2ccc(-c3ccc(C[C@@H](C#N)NC(=O)[C@@H]4CNCCCO4)cc3)cc12

half-life [25]: 6.2 h
bioavailability [14]: 71%
half-life [1]: > 50 h
Vd [26]: 2 L/kg
fraction unbound at 6 h, 10 µM [17]: 0.25
logD at 10 µM (physchem [4]): 1.1
intrinsic clearance (CLint) [20]: < 3.5 µL/min/10^6 cells
clearance [21]: 4.1 mL/min/kg
Papp B→A at 1 h, 10 µM [6]: 45 ×10⁻⁶ cm/s
clearance [27]: 3.8 mL/min/kg
CLH [22]: < 4 µL/min/10^6 cells
IC50 (Dipeptidyl peptidase 1 [2]): 31.6 nM
fraction unbound at 6 h, 10 µM [7]: 0.09
efflux ratio at 1 h, 10 µM [8]: 2.4
CLH [9]: < 3.5 µL/min/10^6 cells
Papp A→B at 1 h, 10 µM [10]: 19 ×10⁻⁶ cm/s
IC50 (Dipeptidyl peptidase 1 [3]): 39.8 nM
half-life [23]: 10.7 h
microsomal CLint at 1 µM [11]: 9.5 µL/min/mg
Vd [24]: 3.9 L/kg
fraction unbound at 6 h, 10 µM [12]: 0.24
solubility kinetic at 2 h (physchem [13]; phosphate buffered saline): 170 µM (≈ 63.7 µg/mL)
bioavailability [28]: 25%
Structure (SMILES): N#Cc1ccc(-c2ccc(C[C@@H](C#N)NC(=O)[C@@H]3CNCCCO3)cc2)cc1
IC50 [5]: 17000 nM
